Laboratory results reported in ChEMBL document CHEMBL3351863, “Optimization of 2-phenyl-pyrimidine-4-carboxamides towards potent, orally bioavailable and selective P2Y(12) antagonists for inhibition of platelet aggregation” (Bioorg Med Chem Lett, 2014).

Columns and labels:
[1] = Potency shift, ratio of IC50 for inhibition of ADP-induced platelet aggregation in human platelet rich plasma to IC50 for displacement of [3H]-2-methyl-thio-adenosine 5'-diphosphate from human recombinant P2Y12 expressed in CHO cell membranes
[2] = molecular target: Cytochrome P450 2D6 (Homo sapiens, UniProt P10635); assay: Inhibition of CYP2D6 in human liver microsomes assessed as reduction in dextromethorphan-O demethylation; assay type: ADME
Cytochrome P450 2D6, sequence (P10635 whole entry): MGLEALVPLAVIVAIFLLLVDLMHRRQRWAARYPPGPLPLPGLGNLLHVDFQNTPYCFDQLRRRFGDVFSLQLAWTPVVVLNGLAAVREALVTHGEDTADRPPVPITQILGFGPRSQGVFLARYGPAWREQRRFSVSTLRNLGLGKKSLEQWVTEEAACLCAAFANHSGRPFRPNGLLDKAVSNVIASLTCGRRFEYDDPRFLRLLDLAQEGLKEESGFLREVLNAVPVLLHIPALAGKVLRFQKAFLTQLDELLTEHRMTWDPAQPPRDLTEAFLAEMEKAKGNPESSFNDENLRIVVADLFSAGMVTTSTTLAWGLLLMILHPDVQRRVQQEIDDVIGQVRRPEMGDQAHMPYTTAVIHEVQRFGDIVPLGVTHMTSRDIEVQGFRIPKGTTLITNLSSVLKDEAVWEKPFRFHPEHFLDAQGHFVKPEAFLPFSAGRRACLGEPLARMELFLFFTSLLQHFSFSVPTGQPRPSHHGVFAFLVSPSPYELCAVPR

[3] = molecular target: P2Y purinoceptor 12 (Homo sapiens, UniProt Q9H244); assay: Displacement of [3H]-2-methyl-thio-adenosine 5'-diphosphate from human recombinant P2Y12 expressed in CHO cell membranes by scintillation counting method
P2Y purinoceptor 12, sequence (Q9H244 whole entry): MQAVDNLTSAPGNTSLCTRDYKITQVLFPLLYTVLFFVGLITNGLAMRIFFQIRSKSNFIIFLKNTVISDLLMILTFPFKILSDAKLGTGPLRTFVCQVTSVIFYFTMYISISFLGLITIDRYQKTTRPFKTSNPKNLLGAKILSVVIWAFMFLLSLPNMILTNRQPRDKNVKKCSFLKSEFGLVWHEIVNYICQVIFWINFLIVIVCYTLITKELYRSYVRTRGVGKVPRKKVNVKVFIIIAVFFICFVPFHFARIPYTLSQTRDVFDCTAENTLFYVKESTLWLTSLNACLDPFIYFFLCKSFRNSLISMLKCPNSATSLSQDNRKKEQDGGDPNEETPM
Method in brief: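 CHO cells expressing recombinant P2Y₁₂ receptors, incubated with tritium-labeled 2-methyl-thio-adenosine 5'-diphosphate plus test compound; IC₅₀ from displacement curves, each point in triplicate; reference compound run with every compound set, and set re-analyzed if its IC₅₀ fell outside pre-set 95% confidence interval.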

[4] = Protein binding in human plasma; assay type: ADME, cell-free; conditions: read-out: PPB (converted)
[5] = Solubility in basic pH; assay type: physicochemical
[6] = tested on: Liver microsome; assay: Metabolic stability assay in rat liver microsomes assessed as parent drug disappearance at 1 uM after 20 mins by HPLC and mass spectrometry method; assay type: ADME
[7] = molecular target: Cytochrome P450 2C9 (Homo sapiens, UniProt P11712); assay: Inhibition of CYP2C9 in human liver microsomes assessed as reduction in diclofenac 4'-hydroxylation; assay type: ADME
Cytochrome P450 2C9, sequence (P11712 whole entry): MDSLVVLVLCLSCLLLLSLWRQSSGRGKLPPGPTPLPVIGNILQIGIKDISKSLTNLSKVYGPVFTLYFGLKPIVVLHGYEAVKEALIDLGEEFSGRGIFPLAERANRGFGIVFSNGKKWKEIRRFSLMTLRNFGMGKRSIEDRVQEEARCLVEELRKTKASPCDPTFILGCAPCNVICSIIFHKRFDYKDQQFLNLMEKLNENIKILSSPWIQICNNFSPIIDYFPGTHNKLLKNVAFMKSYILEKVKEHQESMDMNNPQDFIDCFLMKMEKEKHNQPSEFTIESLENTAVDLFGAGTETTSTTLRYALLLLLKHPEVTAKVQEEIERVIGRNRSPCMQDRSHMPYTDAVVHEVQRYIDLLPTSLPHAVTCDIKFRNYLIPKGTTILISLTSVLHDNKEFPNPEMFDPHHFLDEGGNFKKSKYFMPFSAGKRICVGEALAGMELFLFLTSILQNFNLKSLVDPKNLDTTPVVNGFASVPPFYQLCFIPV

[8] = Solubility in neutral pH; assay type: physicochemical
[9] = tested on: Liver microsome; assay: Metabolic stability assay in human liver microsomes assessed as parent drug disappearance at 1 uM after 20 mins by HPLC and mass spectrometry method; assay type: ADME
[10] = tested on: Platelet; assay: Inhibition of ADP-induced platelet aggregation in human platelet rich plasma by in-vitro light transmission aggregometry assay; assay type: functional; conditions: Homo sapiens, Platelet, Plasma
Method in brief: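 Human platelet-rich plasma incubated with compound, aggregation induced by 3 µM ADP and read by light transmission aggregometry; IC₅₀ derived from concentration–response curve.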

[11] = molecular target: T1, Cytochrome P450 3A4 (Homo sapiens, UniProt P08684); assay: Inhibition of CYP3A4 in human liver microsomes assessed as reduction in testosterone 6beta-hydroxylation; assay type: ADME
T1 sequence (P08684 whole entry): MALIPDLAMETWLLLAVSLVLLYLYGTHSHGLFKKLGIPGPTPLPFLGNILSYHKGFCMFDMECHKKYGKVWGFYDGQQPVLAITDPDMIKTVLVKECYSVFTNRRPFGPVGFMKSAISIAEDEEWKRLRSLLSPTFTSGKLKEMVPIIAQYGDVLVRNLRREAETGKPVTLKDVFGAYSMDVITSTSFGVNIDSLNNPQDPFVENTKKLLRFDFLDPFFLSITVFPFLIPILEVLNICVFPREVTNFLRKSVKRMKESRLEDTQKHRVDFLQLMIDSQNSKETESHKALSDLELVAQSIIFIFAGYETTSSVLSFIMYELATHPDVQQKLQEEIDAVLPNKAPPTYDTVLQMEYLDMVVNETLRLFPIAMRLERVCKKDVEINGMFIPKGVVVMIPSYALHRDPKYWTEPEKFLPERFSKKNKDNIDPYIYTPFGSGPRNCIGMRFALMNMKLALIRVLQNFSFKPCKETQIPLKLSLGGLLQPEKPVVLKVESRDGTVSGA

[12] = molecular target: T1, Cytochrome P450 3A4; assay: Inhibition of CYP3A4 in human liver microsomes assessed as reduction in midazolam 1'-hydroxylation; assay type: ADME
[13] = molecular target: Voltage-gated inwardly rectifying potassium channel KCNH2 (Homo sapiens, UniProt Q12809); assay: Inhibition of human ERG expressed in HEK cells by patch-clamp assay; assay type: cell-based; conditions: hek293
Voltage-gated inwardly rectifying potassium channel KCNH2, sequence (Q12809 whole entry): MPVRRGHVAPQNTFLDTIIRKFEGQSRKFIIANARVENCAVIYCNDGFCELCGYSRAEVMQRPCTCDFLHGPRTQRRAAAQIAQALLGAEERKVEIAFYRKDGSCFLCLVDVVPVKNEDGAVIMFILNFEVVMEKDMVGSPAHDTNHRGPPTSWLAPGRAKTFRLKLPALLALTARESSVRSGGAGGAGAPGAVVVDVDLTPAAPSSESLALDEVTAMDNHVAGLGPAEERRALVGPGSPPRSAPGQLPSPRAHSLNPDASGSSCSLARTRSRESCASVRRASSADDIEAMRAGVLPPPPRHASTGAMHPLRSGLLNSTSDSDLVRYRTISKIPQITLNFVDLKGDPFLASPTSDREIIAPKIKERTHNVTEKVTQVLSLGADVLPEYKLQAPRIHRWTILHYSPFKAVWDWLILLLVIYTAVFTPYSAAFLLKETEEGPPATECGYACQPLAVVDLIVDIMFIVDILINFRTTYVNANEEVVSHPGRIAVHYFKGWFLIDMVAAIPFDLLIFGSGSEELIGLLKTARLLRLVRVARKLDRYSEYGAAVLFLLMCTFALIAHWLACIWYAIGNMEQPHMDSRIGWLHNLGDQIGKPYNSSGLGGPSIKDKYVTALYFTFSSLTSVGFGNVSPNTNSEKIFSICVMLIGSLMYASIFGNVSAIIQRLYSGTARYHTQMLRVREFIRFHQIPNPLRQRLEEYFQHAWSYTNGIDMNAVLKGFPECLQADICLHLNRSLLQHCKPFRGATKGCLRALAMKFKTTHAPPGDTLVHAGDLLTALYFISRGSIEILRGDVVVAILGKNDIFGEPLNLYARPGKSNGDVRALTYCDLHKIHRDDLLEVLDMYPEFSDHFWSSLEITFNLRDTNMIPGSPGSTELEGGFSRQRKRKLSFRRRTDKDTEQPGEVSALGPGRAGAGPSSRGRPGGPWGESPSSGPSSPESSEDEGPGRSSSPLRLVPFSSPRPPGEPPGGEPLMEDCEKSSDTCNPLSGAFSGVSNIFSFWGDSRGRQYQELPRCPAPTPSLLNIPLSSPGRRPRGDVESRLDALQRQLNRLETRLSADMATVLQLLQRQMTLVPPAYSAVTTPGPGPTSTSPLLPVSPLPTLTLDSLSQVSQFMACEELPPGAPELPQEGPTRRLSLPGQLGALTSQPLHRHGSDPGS

[14] = tested on: Platelet; assay: Inhibition of ADP-induced platelet aggregation in human platelet rich plasma assessed as remaining activity at 500 nM by in-vitro light transmission aggregometry assay; assay type: functional
Method in brief: (§1)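 Light transmission aggregometry in human platelet-rich plasma; compound incubated, aggregation triggered with 3 µM ADP; remaining activity (RA) recorded at a single compound level (1000, 500 or 100 nM).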

[15] = AUC in Wistar rat at 10 mg/kg, po; assay type: ADME, organism-based, Plasma; parameters: dose 10 mg/kg, route oral; conditions: Wistar, plasma
Method in brief: (§2)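 Rats dosed by iv infusion at 1 mg/kg (n = 2) or orally at 10 mg/kg (n = 3); plasma levels measured, limit of quantification ca. 1 ng/mL.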

[16] = Cmax in Wistar rat at 10 mg/kg, po; assay type: ADME, organism-based; parameters: dose 10 mg/kg, route oral; conditions: Wistar, in vivo; method in brief: as §2
[17] = tested on: Platelet; assay: Inhibition of ADP-induced platelet aggregation in human platelet rich plasma assessed as remaining activity at 100 nM by in-vitro light transmission aggregometry assay; assay type: functional; method in brief: as §1
[18] = tested on: Platelet; assay: Inhibition of ADP-induced platelet aggregation in human platelet rich plasma assessed as remaining activity at 1000 nM by in-vitro light transmission aggregometry assay; assay type: functional; method in brief: as §1

SMILES	Ratio IC50 [1]	inhibition (INH) [2]	IC50 [3]	fraction unbound [4]	solubility [5]	Stability [6]	inhibition (INH) [7]	solubility [8]	Stability [9]	IC50 [10]	inhibition (INH) [11]	inhibition (INH) [12]	inhibition (INH) [13]	Activity [14]	AUC [15]	Cmax [16]	Activity [17]	Activity [18]
CCCNc1cc(C(=O)N[C@@H](CCC(=O)O)C(=O)N2CCN(C(=O)OCC)CC2)nc(-c2ccccc2)n1	24	Not Active	162 nM	0.015	soluble	Stable	Not Active	soluble	Stable	3820 nM	Not Active	Not Active	Not Active					
CCOC(=O)N1CCN(C(=O)[C@H](CCC(=O)O)NC(=O)c2cc(C3CCC(O)CC3)nc(-c3ccccc3)n2)CC1 (stereo not given in full)	4.3	Not Active	40 nM		soluble	Stable	Not Active	soluble	Stable	171 nM	Not Active	Not Active	Not Active	<30%	0.0782 µM·h	46.3 nM	<70%	
CCOC(=O)N1CCN(C(=O)[C@H](CCC(=O)O)NC(=O)c2cc(C(C)C)nc(-c3ccccc3)n2)CC1	22	Not Active	52 nM		soluble	Stable	Not Active	soluble	Stable	1140 nM	Not Active	Not Active	Not Active	>60%				>30%
CCOC(=O)N1CCN(C(=O)[C@H](CCC(=O)O)NC(=O)c2cc(N[C@@H]3CCOC3)nc(-c3ccccc3)n2)CC1	2.3	Not Active	25 nM	0.085	soluble	Stable	Not Active	soluble	Stable	58 nM	Not Active	Not Active	Not Active	<30%			<70%	
CCOC(=O)N1CCN(C(=O)[C@H](CCC(=O)O)NC(=O)c2cc(C(C)(C)C)nc(-c3ccccc3)n2)CC1	57	Not Active	36 nM		soluble	Stable	Not Active	soluble	Stable	2050 nM	Not Active	Not Active	Not Active	>60%				>30%
CCOC(=O)N1CCN(C(=O)[C@H](CCC(=O)O)NC(=O)c2cc(C3CC3)nc(-c3ccccc3)n2)CC1	54	Not Active	59.5 nM	0.003	soluble	Stable	Not Active	soluble	Stable	3230 nM	Not Active	Not Active	Not Active					
CCOC(=O)N1CCN(C(=O)[C@H](CCC(=O)O)NC(=O)c2cc(CCCO)nc(-c3ccccc3)n2)CC1	1.2	Not Active	218 nM	0.128	soluble	Stable	Not Active	soluble	Stable	264 nM	Not Active	Not Active	Not Active	<30%			<70%	
